One compound from BindingDB's records for doi:10.1021/jm300138g (Neuraxon, 2012) can be followed below.

The target in this test is Sodium-dependent noradrenaline transporter (Homo sapiens, UniProt P23975). Put plainly: Displacement of [3H]nisoxetine from human NET expressed in CHO cells after 120 mins by scintillation counting. An outline of the steps:
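Membranes from hNET-transfected CHO cells (20 μg protein) incubated 120 min at 4 °C with 1 nM [3H]nisoxetine in 50 mM Tris-HCl pH 7.4, 120 mM NaCl, 5 mM KCl. Nonspecific binding defined with 1 μM desipramine. Filtered on PEI-soaked GF/B and counted.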
In general terms: In a radioligand displacement assay an active substance lowers the binding of a labelled ligand.

Molecules are shown by their SMILES.

Sequence of Sodium-dependent noradrenaline transporter (P23975 whole entry): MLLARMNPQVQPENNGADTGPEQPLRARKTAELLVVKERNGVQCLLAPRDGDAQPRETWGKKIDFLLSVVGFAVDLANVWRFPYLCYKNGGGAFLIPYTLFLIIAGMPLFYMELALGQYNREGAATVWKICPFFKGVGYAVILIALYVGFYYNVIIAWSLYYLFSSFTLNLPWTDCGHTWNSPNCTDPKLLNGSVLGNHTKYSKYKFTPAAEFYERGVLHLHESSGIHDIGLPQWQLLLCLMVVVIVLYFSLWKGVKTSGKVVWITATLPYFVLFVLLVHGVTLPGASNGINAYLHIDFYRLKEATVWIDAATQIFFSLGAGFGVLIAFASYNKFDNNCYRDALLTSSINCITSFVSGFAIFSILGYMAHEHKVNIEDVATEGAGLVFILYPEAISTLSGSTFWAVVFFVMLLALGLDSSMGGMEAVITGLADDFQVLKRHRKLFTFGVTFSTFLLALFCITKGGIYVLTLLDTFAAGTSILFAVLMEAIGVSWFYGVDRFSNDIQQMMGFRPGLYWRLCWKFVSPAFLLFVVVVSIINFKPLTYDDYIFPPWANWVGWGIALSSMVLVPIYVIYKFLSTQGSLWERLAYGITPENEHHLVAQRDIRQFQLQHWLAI

As to `CN(C)C1CC=C(c2c[nH]c3ccc(N=C(N)c4cccs4)cc23)CC1` (stereo unspecified), the IC50 (usually the point on the concentration scale where inhibition reaches its midpoint) worked out at 550 nM.
